# Experimental data published in ChEMBL document CHEMBL5104108, “Concise synthesis and biological activity evaluation of novel pyrazinyl-aryl urea derivatives against several cancer cell lines, which can especially induce T24 apoptotic and necroptotic cell death” (RSC Med Chem, 2022).
# Calls of active or inactive are those of the source. No cut-off for these calls is given here.
# What was measured:
# [1] = tested on: T-24; test: Up-regulation of RIPK3 expression in human T24 cells at 2.5 to 7.5 uM measured by ELISA assay; assay type: functional, cell-based; details: dose 2.5-7.5 µM
# How it was run: (§1)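 T24 cells pretreated, collected, diluted in PBS, counted and stored overnight at −20 °C. After membrane disruption, lysates centrifuged at 5000 × g for 5 min (4 °C). RIPK1, RIPK3 and MLKL levels then measured with ELISA kits.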
# [2] = tested on: T-24; test: Down-regulation of p-MLKL expression in human T24 cells at 7.5 to 10 uM measured in presence of 60 uM Nec-1 after 16 hrs by Western blot analysis; assay type: functional, cell-based; details: dose 7.5-10 µM
# How it was run: (§2)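 T24 cells co-incubated 16 h with or without Nec-1 (60 μM). Lysates quantified by BCA, 40 μg protein resolved by SDS-PAGE, transferred to PVDF, probed with primary and peroxidase-conjugated secondary antibodies, detected by ECL. Band gray values normalized to β-actin loading control.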
# [3] = tested on: T-24; test: Up-regulation of RIPK3 expression in human T24 cells at 7.5 to 10 uM measured after 16 hrs by Western blot analysis; assay type: functional, cell-based; details: dose 7.5-10 µM
# [4] = tested on: T-24; test: Down-regulation of RIPK1 expression in human T24 cells at 7.5 to 10 uM measured in presence of 60 uM Nec-1 after 16 hrs by Western blot analysis; assay type: functional, cell-based; details: dose 7.5-10 µM; how it was run: as §2
# [5] = tested on: T-24; test: Induction of intracellular reactive oxygen species production in human T24 cells at 5 to 10 uM measured in presence of 60 uM Nec-1 after 16 hrs by flow cytometry analysis; assay type: functional, cell-based; details: dose 5-10 µM
# How it was run: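 After 5-23 treatment (16 h), floating and adherent T24 cells pooled and loaded with DCFH-DA (final 10 μM) for 30 min at 37 °C in the dark. Cells washed, resuspended in PBS and read by flow cytometry; quantified by luminescence spectrometry as % of control. Runs with zVAD (30 μM) or Nec-1 (60 μM). Three parallel samples.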
# [6] = tested on: T-24; test: Induction of apoptosis in human T24 cells assessed as increase in cleaved caspase-8 expression at 0 to 5 uM measured by Western blot analysis; assay type: functional, cell-based; details: dose 0-5 µM
# How it was run: (§3)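 Apoptosis-related proteins measured by Western blot in T24 lysates: 40 μg protein per lane by SDS-PAGE, PVDF transfer, primary and peroxidase-linked secondary antibodies, ECL detection, densitometry of gray values with β-actin as loading control.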
# [7] = tested on: T-24; test: Up-regulation of RIPK1 mRNA expression in human T24 cells at 7.5 to 12.5 uM measured by RT-PCR analysis; assay type: functional, cell-based; details: dose 7.5-12.5 µM
# How it was run: (§4)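 Total T24 RNA extracted with TRIzol. RT-PCR normalized to GAPDH, relative expression by 2−ΔΔCt versus control. Incubation 16 h for RIPK1/RIPK3/MLKL. At least three independent experiments, each in triplicate.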
# [8] = tested on: T-24; test: Down-regulation of VEGFR-2 mRNA expression in human T24 cells at 7.5 uM measured in presence of 25 uM apatinib by RT-PCR analysis; assay type: functional, cell-based
# [9] = Half-life in Sprague-Dawley rat at 12 mg/kg, IG measured HPLC analysis; assay type: ADME, organism-based; details: in vivo, po
# [10] = Clearance in Sprague-Dawley rat at 12 mg/kg, IG measured HPLC analysis; assay type: ADME, organism-based; details: in vivo, po
# [11] = tested on: MGC-803; test: Antiproliferative activity against human MGC-803 cells measured after 48 hrs by MTT assay; assay type: functional, cell-based; details: MGC-803, 48 h
# How it was run: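 Cells seeded 5 × 10^3 per well, grown overnight at 37 °C, then exposed to compound at final 1–40 μM (1, 2.5, 5, 7.5, 10, 12.5, 15, 20, 30, 40 μM) for the stated period. MTT added, 4 h at 37 °C, formazan dissolved in DMSO, absorbance read. IC50 = concentration killing 50% of cells relative to untreated control; mean ± S.D. of four independent experiments.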
# [12] = tested on: T-24; test: Induction of apoptosis in human T24 cells assessed as decrease in Bcl-2 expression at 5 to 7.5 uM measured by Western blot analysis; assay type: functional, cell-based; details: dose 5-7.5 µM; how it was run: as §3
# [13] = Cmax in Sprague-Dawley rat at 12 mg/kg, IG measured HPLC analysis; assay type: ADME, organism-based; set-up: dose 12 mg/kg, route ig; details: in vivo, po
# [14] = Tmax in Sprague-Dawley rat at 6 mg/kg, IG measured HPLC analysis; assay type: ADME, organism-based; details: in vivo, po
# How it was run: (§5)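 Fasted (12 h) male-unspecified Sprague-Dawley rats (250 ± 20 g), n = 6 per group. Single intragastric dose of suspension (2 mg mL−1 in Tween 80/0.9% NaCl 1.5:5 v/v). Orbital blood drawn at 0.5–48 h and plasma assayed by reversed-phase C18 HPLC-UV. One-compartment fit, weight 1.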
# [15] = Clearance in Sprague-Dawley rat at 6 mg/kg, IG measured HPLC analysis; assay type: ADME, organism-based; details: in vivo, po
# [16] = Absorption rate constant in Sprague-Dawley rat at 12 mg/kg, IG measured HPLC analysis; assay type: ADME, organism-based; details: in vivo, po
# [17] = tested on: T-24; test: Up-regulation of MLKL expression in human T24 cells at 2.5 to 7.5 uM measured by ELISA assay; assay type: functional, cell-based; details: dose 2.5-7.5 µM; how it was run: as §1
# [18] = tested on: T-24; test: Induction of apoptosis in human T24 cells assessed as increase in cleaved caspase-3 expression at 0 to 5 uM measured by Western blot analysis; assay type: functional, cell-based; details: dose 0-5 µM; how it was run: as §3
# [19] = tested on: T-24; test: Up-regulation of RIPK3 mRNA expression in human T24 cells at 7.5 to 12.5 uM measured by RT-PCR analysis; assay type: functional, cell-based; details: dose 7.5-12.5 µM; how it was run: as §4
# [20] = tested on: T-24; test: Induction of apoptosis in human T24 cells assessed as increase in Cytochrome c expression at 5 to 7.5 uM measured by Western blot analysis; assay type: functional, cell-based; details: dose 5-7.5 µM; how it was run: as §3
# [21] = MRT (0 to 48 hrs) in Sprague-Dawley rat at 6 mg/kg, IG measured HPLC analysis; assay type: ADME, organism-based; details: in vivo, po; how it was run: as §5
# [22] = tested on: T-24; test: Down-regulation of RIPK3 expression in human T24 cells at 7.5 to 10 uM measured in presence of 60 uM Nec-1 after 16 hrs by Western blot analysis; assay type: functional, cell-based; details: dose 7.5-10 µM; how it was run: as §2
# [23] = tested on: T-24; test: Down-regulation of p-RIPK1 expression in human T24 cells at 7.5 to 10 uM measured in presence of 60 uM Nec-1 after 16 hrs by Western blot analysis; assay type: functional, cell-based; details: dose 7.5-10 µM; how it was run: as §2
# [24] = tested on: T-24; test: Induction of apoptosis in human T24 cells assessed as apoptotic cells at 2.5 uM measured after 10 hrs by Annexin-V/FITC and propidium iodide staining based flow cytometry analysis; assay type: functional
# How it was run: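 T24 cells in 60 mm dishes treated 10 h at 37 °C, collected, PBS-washed, resuspended in binding buffer, stained with Annexin V-FITC and PI for 15 min at room temperature in the dark. At least 1 × 10^4 events per sample by flow cytometry; apoptotic cells = early (Annexin+/PI−) plus late (Annexin+/PI+). Triplicate experiments.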
# [25] = tested on: T-24; test: Induction of necroptosis in human T24 cells assessed as necrotic cells at 7.5 to 12.5 uM measured after 16 hrs by flow cytometry analysis; assay type: functional, cell-based; details: dose 7.5-12.5 µM
# How it was run: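 T24 cells in 60 mm dishes treated at 37 °C for 16 h with or without Nec-1 (60 μM). Washed thrice in PBS, then stained with Annexin V-FITC/PI for 15 min at room temperature in the dark. Flow cytometry, ≥1 × 10^4 events. Necrotic fraction taken as Annexin−/PI+. Done in triplicate.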
# [26] = MRT (0 to 48 hrs) in Sprague-Dawley rat at 12 mg/kg, IG measured HPLC analysis; assay type: ADME, organism-based; details: in vivo, po; how it was run: as §5
compound,measurement,setting,value
O=C(Nc1ccc(C(F)(F)F)cc1)Nc1cccc(CNc2nccnc2Cl)c1,Activity,[1],Active
same,Activity,[2],Active
same,Activity,[3],Active
same,Activity,[4],Active
same,Activity,[5],Active
same,Activity,[6],Active
same,Activity,[7],Active
same,Activity,[8],Active
same,half-life,[9],430 min
same,CL/F,[10],0.659 mL/min
same,IC50,[11],6.91 µM
same,Activity,[12],Active
same,Cmax,[13],3360 ng/mL
same,Tmax,[14],12 h
same,CL/F,[15],0.811 mL/min
same,Ka,[16],0.107 h⁻¹
same,Activity,[17],Active
same,Activity,[18],Active
same,Activity,[19],Active
same,Activity,[20],Active
same,MRT last,[21],9.17 h
same,Activity,[22],Active
same,Activity,[23],Active
same,Activity,[24],9.01%
same,Activity,[25],Active
same,MRT last,[26],10.3 h
